# EP2 mod = modulators of human EP2 prostaglandin E2 receptor; P43116; EP2-expressing cells, cAMP HTRF FRET, PGE2 co-stimulation; induction, % at 25 µM; 0.83% of 260,000 active; AID 940;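 active = compounds whose cAMP rise, as percent of the full-agonist control response, exceeds 60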;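 also: rat C6 glioma line stably carrying human EP2 under a CMV promoter; the protocol text gives 20 µM as final concentration; 100% = response of wells given 1 µM PGE2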
# Target sequence (P43116 whole entry, looked up): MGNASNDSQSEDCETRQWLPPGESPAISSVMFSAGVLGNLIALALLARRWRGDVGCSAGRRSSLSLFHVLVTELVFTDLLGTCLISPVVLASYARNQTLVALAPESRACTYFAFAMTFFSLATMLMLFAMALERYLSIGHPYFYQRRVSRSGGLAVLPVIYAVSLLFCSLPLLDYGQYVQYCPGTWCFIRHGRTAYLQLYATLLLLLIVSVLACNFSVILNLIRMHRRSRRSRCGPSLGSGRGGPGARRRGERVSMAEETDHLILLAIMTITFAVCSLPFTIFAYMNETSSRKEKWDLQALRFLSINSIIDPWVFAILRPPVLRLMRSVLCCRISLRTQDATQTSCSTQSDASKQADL
# T cell HTS = T cell immune modulation candidate; 2C CD8+ T cell-vesicle binding, flow cytometry; hits give low values; response (vesicle binding), % at 7 µM; 0.068% of 330,000 active;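 active = response, share of CD8 T cells binding vesicles, and their 90th percentile fluorescence all below set limits, cut at about 80% in these data, passing the limit was not always enough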;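 also: values below 100% mean blocked vesicle binding to the CD8+ T cells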
#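 incubation = binding step 1.5 h, 37 °C, antibody labelling 20 min, ice | test system = 2C mouse CD8+ T cells | read-out basis = percent CD8+ FL2 mean versus row control | controls = Peptide-free naked vesicles (low) and QL9 vesicles with 0.7% DMSO vehicle (high) | detection = flow cytometry of vesicle-bound cells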
# MC4R ag barr = agonists of human melanocortin 4 receptor (MC4R) beta-arrestin; U2OS MC4R beta-arrestin complementation, luminescence; percent of melanotan II response, DMSO zero; P32245; activation, % at 8.9 µM; 0.98% of 360,000 active; AID 540308;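 active = activation above a per-plate cutoff, the mean activation of sample wells on that plate plus 3 SD, cut at about 8% in these data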
# Target sequence (P32245 whole entry, looked up): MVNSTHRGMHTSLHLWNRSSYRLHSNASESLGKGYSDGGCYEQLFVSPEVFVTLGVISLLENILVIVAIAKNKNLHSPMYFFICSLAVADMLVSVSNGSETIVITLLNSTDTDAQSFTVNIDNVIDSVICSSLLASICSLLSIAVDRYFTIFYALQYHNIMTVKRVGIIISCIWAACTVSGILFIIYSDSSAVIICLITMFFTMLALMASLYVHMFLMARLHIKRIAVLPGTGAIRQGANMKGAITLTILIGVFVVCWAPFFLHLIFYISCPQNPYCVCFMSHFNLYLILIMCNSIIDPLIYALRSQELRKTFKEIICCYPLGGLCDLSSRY
# Exocytosis inh = blocks lytic granule exocytosis; TALL-104 LAMP-1 surface exposure, flow cytometry; cells stimulated with thapsigargin and PMA; inhibition, % at 10 µM; 0.66% of 360,000 active; AID 651702;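 active = inhibition above about 55%, limit read from the data; inconclusive = no clear call, values can overlap the other calls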
# PGE2 EP2 inh = blocks the human prostaglandin E2 receptor EP2. P43116. C6 glioma cells expressing human EP2, cAMP TR-FRET; cells stimulated with saturating PGE2. inhibition, % at 25 µM. 0.52% of 260,000 active. AID 1422;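 active = percent inhibition above 40 after rounding to a whole number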;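 also: rat C6 glioma host cells with rolipram phosphodiesterase inhibitor present; the protocol text gives 20 µM as final concentration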
# MC4R antagonist = human MC4R antagonism in cAMP assay; P32245; MC4R-expressing cells, MTII-stimulated cAMP, LANCE TR-FRET; inhibition, % at 6.5 µM; 0.48% of 360,000 active; AID 540295;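 active = inhibition above its plate's cutoff, the mean of tested wells on that plate plus 3 SD, cut at about 29% in these data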;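 also: 0% = Melanotan II alone and 100% = Melanotan II plus saturating MCL0020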
#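 Material – human MC4R-expressing U2OS cells · Repeats – no replicates · Detection – TR-FRET with Eu-cAMP and labeled anti-cAMP, 671 nm · Times – compound 30 min, challenge 1 h, detection 1 h · Compound – single nominal compound dose of 6.5 µM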
# An asterisk follows results filed as active; i = inactive; ? = inconclusive; . = no result shown; ! = not active in a repeat. Sampled rows, rich in hits. Any-hit rate of the full collection: about 2.6%.
SMILES,EP2 mod,T cell HTS,MC4R ag barr,Exocytosis inh,PGE2 EP2 inh,MC4R antagonist
O=C(Nc1ccccc1)c1ccc(-c2ccccc2Cl)o1,8.6,551.5,8.5*,7.2,11.1,3.1
CC(C)c1ccc(NC(=O)COc2ccccc2)cc1,.,155.7,0.1,8.1,.,10.2
CCCC[C@@H]1C=C(C(=O)O)[C@H](c2ccc3c(c2)OCO3)N1S(=O)(=O)c1ccc(C)cc1,.,536.2,1.3,0.1,.,4.8
O=S(=O)(c1ccc(Cl)cc1)c1cnc(-c2cccnc2)nc1-c1ccccc1,22.4,468.8,-0.7,-4.6,6.5,1.6
C=CCNC(=S)NNC(=O)C(CCCC)CC(O)COCC(C)C (configuration not stated),-1.9,456.2,-1.2,8.4,120.0*,2.5
O=S(=O)(c1ccccc1)N1CCC2(CC1)OCCN2S(=O)(=O)c1cccs1,.,.,-1.0,12.2,.,8.8
Clc1nssc1=Nc1ccc(Br)cc1,-90.3,.,-0.6,59.0*,9.7,-0.7
Cc1cccc2c1Sc1ccccc1CC2=O,64.1*,553.6,6.9,-3.8,14.9,3.9
CCNC(=S)NNC(=O)c1cc(-c2cccnc2)nc2ccccc12,22.1,372.3,-1.4,0.1,43.5*,-0.6
O=C1c2ccccc2C(=O)N1C1(C(=O)NC2(C(=O)O)CCCC2)CCCC1,18.0,.,-2.3,1.2,42.2*,4.6
O=C(c1ccc(COc2ccc(Cl)cc2)o1)N1N=C(C(F)F)CC1(O)C(F)F (configuration not stated),-5.5,324.4,8.7*,2.6,5.9,-5.0
COC(=O)/C(=C/c1c[nH]c2ccccc12)[N+](=O)[O-],-48.3,389.1,-1.9,-2.5,140.6*,19.4
COc1ccc(N(CC(=O)NCc2ccc3c(c2)OCO3)S(=O)(=O)c2ccc(O)c(C(=O)O)c2)cc1,.,.,-2.0,1.2,.,10.8
Cc1nc(Cn2c3ccc(NC(=S)NC4CCCCC4)cc3c(=O)n2C)cs1,.,.,-0.5,-4.9,.,-1.4
COc1cccc(/C=C/C(=O)OCC(=O)c2ccc3c(c2)NC(=O)CO3)c1,.,492.0,8.5*,-1.0,.,11.3
CCOC(=O)c1c(NC(=O)COc2cccc3c2CCN(CC)C3=O)sc2c1CCC2,63.7*,98.6,3.6,2.0,10.6,8.2
COC(=O)c1ccc(C)c(NC(=O)CN(c2ccccc2)S(=O)(=O)N(C)C)c1,-6.0,400.8,-2.5,0.3,2.4,6.3
COC(=O)c1ccc(NC(=O)c2ccc(N(C)S(C)(=O)=O)cc2)cc1,-6.2,136.8,2.1,-3.3,113.0*,18.2
O=C(Nc1ccc(Cl)c(Cl)c1)c1ccc2c(c1)OCO2,.,242.2,9.3*,17.5,.,9.2
CCOC(=O)c1c(C)[nH]sc1=S,64.2*,.,-0.8,3.0,.,26.1
Cc1cc2c(cc1C)CSC(c1ccccc1O)SC2,19.2,765.6,-0.6,-2.0,4.4,11.2
Cc1ccc(C)c(NC(=S)N/N=C/C(C)c2ccccc2)c1 (configuration not stated),19.8,180.1,-2.3,1.2,6.8,22.8
CSc1nc2sc3c(c2c2nnnn12)CCCC3,14.1,272.3,8.3*,-1.2,66.1*,1.5
COCCNC(=O)C1CCCN(C(=O)c2nc3ccccc3s2)CC1 (configuration not stated),.,.,-0.5,-3.5,.,2.5
CCOC(=O)c1ccc2[nH]c(C)c(CCC(C)=O)c(=O)c2c1,3.2,162.1,0.0,-1.1,4.9,5.6
SMILES,EP2 mod,T cell HTS,MC4R ag barr,Exocytosis inh,PGE2 EP2 inh,MC4R antagonist
CCCNC(=S)NNC(=O)c1cc(-c2cccnc2)nc2ccccc12,.,166.8,1.8,-0.5,.,6.8
O=C(CNc1ccc2ccccc2c1)N/N=C/c1ccc([N+](=O)[O-])o1,-64.8,i,11.3*,-1.1,27.4,-9.1
COC(=O)C(F)(F)Sc1c(C)[nH]c2ccccc12,13.8,490.3,0.4,-5.0,8.1,5.3
Cn1c(=O)c2c(ncn2CC(=O)O)n(C)c1=O,.,.,-0.6,-3.4,.,16.4
NC(N)=N/N=C(\N=Nc1ccccc1)c1ccc(Cl)cc1,.,.,3.3,56.3*,.,-5.5
CC(C)C[C@H]1COCCS(=O)(=O)N1Cc1ccccc1F,.,535.1,-0.7,-1.2,9.7,10.3
CC(C)=Cc1oc2ccc([N+](=O)[O-])cc2c1N1CC(C)OC(C)C1 (configuration not stated),61.7*,104.0,-2.5,-2.2,9.5,11.5
CCOC(=O)c1c(-c2ccc(C)c(C)c2)csc1NC(=O)C1CCCO1 (configuration not stated),50.0,.,.,.,9.4,.
Cc1ccc(S(=O)(=O)N2c3cc(C)ccc3OCC2C(C)(C)C)cc1 (configuration not stated),62.0*,344.5,0.3,0.6,14.7,-1.5
Cc1cc(C(=O)OCC(=O)Nc2nc(-c3ccccc3)cs2)c(C)o1,18.6,294.4,8.5*,3.3,-2.9,13.0
Cc1ccc(Nc2nc(N)nc(CCl)n2)c(C)c1,-13.8,i,15.2*,17.0,4.4,10.7
CCOc1ccc(NC(=O)Cn2sc3nc(C)cc(C)c3c2=O)cc1,-40.9,144.9,2.7,33.8,122.0*,2.2
Cc1ccc(/C=N/Nc2cc(C)nc(NCc3ccccc3)n2)cc1,-32.5,337.8,0.6,87.7*,2.0,-0.1
Cc1nc(-c2ccccc2)nn1-c1ccc([N+](=O)[O-])cc1,.,331.9,0.1,-14.4,.,-9.2
Cc1cc(-c2ccccc2)n2ncc(-c3ccccc3)c2n1,62.5*,202.2,1.5,-2.4,18.1,-8.0
CCn1c(Cc2ccccc2)nnc1SCC(=O)Nc1nnc(C)s1,-10.6,.,.,.,6.2,.
CS(=O)(=O)c1nc(-c2ccccc2)cc(C(F)(F)F)n1,-19.4,172.6,-3.3,74.4*,.,16.4
Cc1ccc(Nc2cc(C)nc3ccccc23)c(C)c1,.,409.7,0.8,3.7,.,9.6
C/C(=N\Nc1ncc(Cl)cc1Cl)c1ccccn1,5.0,.,-3.4,98.4*,-0.5,5.5
O=C(CCN1CCCCO1)NC1CCCc2c1cnn2-c1ccc(F)cc1F (configuration not stated),.,.,-0.5,-4.0,.,0.9
Cc1cc(C)c(S(=O)(=O)NCC2CCC(C(=O)NCCCN3CCOCC3)CC2)c(C)c1 (configuration not stated),-31.8,.,-0.5,-0.8,4.9,12.0
